Measured values published in PMC5066155 (ACS Medicinal Chemistry Letters, 2016).
pIC50: −log10 of the molar value. Where two headings read alike, the source gives them in different places. One block for each molecule: values may come before it.

Legend:
[1] = Toxicological profile in animals; assay type: in vivo; settings: rats, dogs, and cynomolgus monkeys
Pharmacokinetics in dog = settings: in vivo, iv, 1 μmol/kg
[2] = system: human plasma sPLA2 activity; assay: Human plasma sPLA2 inhibition assay; assay type: biochemical
Procedure, shortened: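 Inhibition of endogenous sPLA2 activity in human plasma, run by a previously established protocol. The plasma IC50 is converted to an unbound value: IC50 × Fu/100, where Fu = 100 − human plasma protein binding (%). Values are means of at least two experiments, with experimental error within 20% of the value.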

Pharmacokinetics in rat = settings: in vivo, iv, 2 μmol/kg
[3] = system: cynomolgus monkey plasma sPLA2; assay: In vitro sPLA2 inhibition in cynomolgus monkey plasma; assay type: biochemical; settings: read-out: ICu,50
[4] = Pharmacokinetics in mouse; settings: in vivo, iv, 10 μmol/kg
[5] = system: sPLA2 activity in HepG2 cells; assay: sPLA2 activity inhibition in HepG2 cells; assay type: cell-based; settings: Homo sapiens, HepG2, read-out: sPLA2 activity inhibition IC50
sPLA2-IIa [6] = target: T1, sPLA2-IIa (Homo sapiens, UniProt P14555); assay: Ligand efficiency / ligand lipophilicity efficiency from sPLA2-IIa IC50; settings: pIC50 (sPLA2-IIa) – logD
T1 sequence (P14555 21-144): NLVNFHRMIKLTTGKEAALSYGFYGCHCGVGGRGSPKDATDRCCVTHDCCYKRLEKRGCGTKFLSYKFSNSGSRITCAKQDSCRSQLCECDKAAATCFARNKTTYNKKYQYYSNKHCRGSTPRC

sPLA2-IIa [7] = target: T1, sPLA2-IIa; assay: sPLA2 inhibition assay using phosphatidylcholine as substrate; assay type: biochemical; settings: for increase in affinity/potency compared to 1: sPLA2-IIa, relative to compound 1
IKs = IKs (Homo sapiens, UniProt P51787); assay: IonWorks patch clamp, CHO cells expressing IKs; assay type: cell-based
Chain of IKs (P51787 whole entry): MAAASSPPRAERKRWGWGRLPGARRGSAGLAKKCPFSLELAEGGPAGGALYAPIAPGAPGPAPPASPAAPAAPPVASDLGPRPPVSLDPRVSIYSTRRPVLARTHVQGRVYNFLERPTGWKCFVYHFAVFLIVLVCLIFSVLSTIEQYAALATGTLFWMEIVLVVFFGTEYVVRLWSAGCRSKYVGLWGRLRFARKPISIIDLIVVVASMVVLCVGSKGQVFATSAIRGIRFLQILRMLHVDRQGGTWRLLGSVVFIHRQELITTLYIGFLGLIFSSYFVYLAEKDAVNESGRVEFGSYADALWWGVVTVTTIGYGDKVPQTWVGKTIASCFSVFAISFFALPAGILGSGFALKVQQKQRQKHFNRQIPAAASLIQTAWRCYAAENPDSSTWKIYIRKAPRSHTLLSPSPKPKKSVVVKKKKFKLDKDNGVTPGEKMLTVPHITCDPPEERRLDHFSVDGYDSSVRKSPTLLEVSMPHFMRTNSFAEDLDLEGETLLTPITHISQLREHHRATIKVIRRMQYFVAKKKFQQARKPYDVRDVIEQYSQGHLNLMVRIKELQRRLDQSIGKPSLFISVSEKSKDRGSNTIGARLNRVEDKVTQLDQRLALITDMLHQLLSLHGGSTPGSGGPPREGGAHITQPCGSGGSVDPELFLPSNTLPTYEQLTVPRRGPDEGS

human OATP1B1 = target: T2, human OATP1B1 (Homo sapiens, UniProt Q9Y6L6); assay: Inhibition of pivastatin uptake to HEK293 cells transfected with human OATP1B1; assay type: cell-based
T2 sequence (Q9Y6L6 1-691): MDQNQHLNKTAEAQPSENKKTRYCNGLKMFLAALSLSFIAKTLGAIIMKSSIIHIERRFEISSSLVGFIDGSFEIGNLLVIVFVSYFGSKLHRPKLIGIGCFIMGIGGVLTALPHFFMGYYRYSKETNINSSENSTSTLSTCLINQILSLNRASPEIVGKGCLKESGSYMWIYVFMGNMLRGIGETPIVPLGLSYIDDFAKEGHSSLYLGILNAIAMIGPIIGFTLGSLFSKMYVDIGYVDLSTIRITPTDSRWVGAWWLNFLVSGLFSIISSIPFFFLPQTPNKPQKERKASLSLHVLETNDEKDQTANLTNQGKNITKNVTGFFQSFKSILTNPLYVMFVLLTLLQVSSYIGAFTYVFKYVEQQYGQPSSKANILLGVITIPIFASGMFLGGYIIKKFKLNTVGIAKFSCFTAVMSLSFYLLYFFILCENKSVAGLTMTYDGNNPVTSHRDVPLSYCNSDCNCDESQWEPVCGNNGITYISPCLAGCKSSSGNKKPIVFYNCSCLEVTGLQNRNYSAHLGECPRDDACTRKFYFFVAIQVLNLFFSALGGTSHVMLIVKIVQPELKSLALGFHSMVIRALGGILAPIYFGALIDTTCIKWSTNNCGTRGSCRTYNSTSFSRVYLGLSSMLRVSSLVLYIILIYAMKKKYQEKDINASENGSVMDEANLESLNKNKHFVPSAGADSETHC
Procedure, shortened: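 HEK293 cells transfected with human OATP1B1 are used to measure the test compound's inhibition of pivastatin uptake into the cells. The IC50 is reported as an estimated value. Results are means of at least two experiments, with experimental error within 20% of the value.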

sPLA2-V = target: T3, sPLA2-V (Homo sapiens, UniProt P39877); assay: sPLA2 inhibition assay using phosphatidylcholine as substrate; assay type: biochemical
T3 sequence (P39877 21-138): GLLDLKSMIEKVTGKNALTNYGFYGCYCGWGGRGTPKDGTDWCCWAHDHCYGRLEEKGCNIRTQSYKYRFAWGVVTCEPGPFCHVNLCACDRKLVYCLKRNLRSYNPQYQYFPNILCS

[8] = Intrinsic clearance in human hepatocytes; assay type: in vitro ADME; settings: pH 7.4
sPLA2-X = target: T4, sPLA2-X (Homo sapiens, UniProt O15496); assay: sPLA2 inhibition assay using phosphatidylcholine as substrate; assay type: biochemical
T4 sequence (O15496 43-165): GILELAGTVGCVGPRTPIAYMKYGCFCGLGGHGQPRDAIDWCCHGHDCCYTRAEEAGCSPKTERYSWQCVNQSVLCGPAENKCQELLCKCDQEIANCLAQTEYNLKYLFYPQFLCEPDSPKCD

[9] = read-out: plasma ICu,50, plasma sPLA2 IC50 × Fu/100
[10] = read-out: plasma ICu,50, plasma sPLA2 IC50 × Fu/100, NA = not active at maximum tested concentration (25 μM)

Compound: C[C@H](Cc1cccc(-c2cc(Cc3ccccc3)ccc2C(N)=O)c1)C(=O)O [(R)-7]
toxicological profile [1]: favorable toxicological profile
clearance (Pharmacokinetics in dog): 0.2 mL/min/kg
pIC50 [2, 9]: 10.00
clearance (Pharmacokinetics in rat): 1 mL/min/kg
pIC50 [3]: 9.00
clearance [4]: 9.2 mL/min/kg
pIC50 [5]: > 7.85

Compound: NC(=O)c1ccc(Cc2ccccc2)cc1-c1cccc(CC2(C(=O)O)CC2)c1 [Compound 9]
pIC50 (sPLA2-V): 6.60
pIC50 [2, 9]: 9.05
pIC50 (sPLA2-IIa [7]): 7.74
hepatocyte CLint at 1 µM [8]: 21 µL/min/1e6 cells
pIC50 (sPLA2-X): 6.24

Compound: CCc1c(C(=O)C(N)=O)c2c(OCC(=O)O)cccc2n1Cc1ccccc1 [varespladib, reference compound]
pIC50 [2, 10]: 8.10

Further lines, results first:

pIC50 [2, 10]: 6.05
LLE (sPLA2-IIa [6]): 2.2
Compound: NC(=O)c1ccc(Cc2ccccc2)cc1 [Compound 1, 4-benzylbenzamide]

increase in affinity/potency compared to 1 (sPLA2-IIa [7]): more than 300 fold
Compound: NC(=O)c1ccc(Cc2ccccc2)cc1-c1cccc(CC(=O)O)c1 [Compound 3]

pIC50 [2, 9]: 8.15
clearance (Pharmacokinetics in rat; Sprague-Dawley): 1 mL/min/kg
increase in affinity/potency compared to 1 (sPLA2-IIa [7]): 2000 fold
pIC50 (IKs): < 4.48
Compound: NC(=O)c1ccc(Cc2ccccc2)cc1-c1cccc(CCC(=O)O)c1 [Compound 4]

pIC50 (human OATP1B1): < 4.60
Compound: CC(Cc1cccc(-c2cc(Cc3ccccc3)ccc2C(N)=O)c1)C(=O)O (stereo not shown) [Compound 7]

pIC50 [2, 9]: 9.10
Compound: CCC(Cc1cccc(-c2cc(Cc3ccccc3)ccc2C(N)=O)c1)C(=O)O (stereo not shown) [Compound 8]
